The target in assay [1] is T1, Antigen-presenting glycoprotein CD1d (Mus musculus) (UniProt P11609+P11610). The assay is described as follows: Binding affinity to CD1d in C57BL/6 mouse HMNC cells assessed as iNKT cells stimulation by measuring increase in IL-2 production at 25 nM incubated for 72 hrs by ELISA. The class given is cell-based. A digest of the protocol: (§1)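 Primary murine hepatic mononuclear cells (HMNCs), which contain iNKT cells, were incubated with each glycolipid at 25 nM for 72 h. Cytokines released into the medium were quantified by ELISA, with α-GalCer as positive control.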
(In general: ELISA stands for enzyme-linked immunosorbent assay.)

The target of assay [2] is T1, Antigen-presenting glycoprotein CD1d (Mus musculus). The assay is described as follows: Binding affinity to CD1d in C57BL/6 mouse HMNC cells assessed as iNKT cells stimulation by measuring increase in Th2-type cytokine, IL-4 production at 25 nM incubated for 72 hrs by ELISA. The class given is cell-based. A digest of the protocol:
as §1

Assay [3] has the same target. The assay is described as follows: Binding affinity to CD1d in C57BL/6 mouse HMNC cells assessed as iNKT cells stimulation by measuring Th1-type cytokine, IFNgamma production at 25 nM incubated for 72 hrs by ELISA. The class given is cell-based. A digest of the protocol:
as §1

Assay [4] shares this target. The assay is described as follows: Binding affinity to CD1d in C57BL/6 mouse HMNC cells assessed as iNKT cells stimulation by measuring increase in IL17 production at 25 nM incubated for 72 hrs by ELISA. It counts as cell-based. A digest of the protocol:
as §1

Assay [5] has the same target. The assay is described as follows: Covalent binding affinity to mouse CD1d at 10 equivalent incubated for 3 hrs by coomassie blue staining based SDS-PAGE analysis. It counts as protein assay. An outline of the steps: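 CD1d protein was incubated with each ligand under several reported or modified conditions. Samples were then denatured and resolved by SDS-PAGE. Gels were stained with Coomassie blue to look for covalent CD1d–ligand adduct bands alongside intact protein.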

Assay [6] has the same target. Kind of assay: Covalent binding affinity to mouse CD1d at 5 equivalent incubated in DBPS buffer with tween 20 for 3 hrs by MALDI-TOF analysis. It counts as protein assay. A digest of the protocol: (§2)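 Samples of CD1d protein incubated with each ligand were analysed by MALDI-TOF mass spectrometry. The aim was to detect covalent conjugates formed between a CD1d cysteine and the ligand's α-fluorocarbonyl group.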

Assay [7] has the same target. The assay is described as follows: Covalent binding affinity to mouse CD1d at 5 equivalent incubated in DBPS buffer without tween 20 for 3 hrs by MALDI-TOF analysis. The class given is protein assay. An outline of the steps:
as §2

For assay [8] the target is unchanged. Kind of assay: Binding affinity to CD1d in C57BL/6 mouse HMNC cells assessed as iNKT cells stimulation by measuring increase in ratio of IL-4 to IFNgamma (IL-4/IFNgamma) level at 25 nM incubated for 72 hrs by ELISA. The class given is cell-based.
The target is the same in assay [9]. Kind of assay: Covalent binding affinity to mouse CD1d at 14.6 equivalent incubated in tris buffer with tween 20 at pH 7.5 to 8 for 16 hrs by MALDI-TOF MS analysis. It counts as protein assay. An outline of the steps:
as §2

Assay [10] has the same target. The assay is described as follows: Covalent binding affinity to mouse CD1d at 14.6 equivalent incubated in tris buffer without tween 20 at pH 7.5 to 8 for 16 hrs by MALDI-TOF MS analysis. It counts as protein assay. A digest of the protocol:
as §2

Molecules are shown by their SMILES. Calls of active or inactive are those of the source. The calls are words filed in the database; no cut-off is given here.

As to `CCCCCCCCCCCCCC[C@@H](O)[C@@H](O)[C@H](CO[C@H]1O[C@H](CO)[C@H](O)[C@H](O)[C@H]1O)NC(=O)CCCCCCCCCCCCCCCCCCC(=O)CF`, the result in assay [1], in assay [2], in assay [4] and in assay [8] was Active. The outcome in assay [3], in [5], in [6] and in [7] was inactive.
On to `CCCCCCCCCCCCCCCCCCCCCCCC(=O)N[C@@H](CO[C@H]1O[C@H](CO)[C@H](O)[C@H](O)[C@H]1O)[C@H](O)[C@H](O)CCCCC`, for which the result in assay [2] and in assay [3] was inactive. In assay [8], the result was Active.
Take `CCCCCCCCCCCCCC[C@@H](O)[C@@H](O)[C@H](CO[C@H]1O[C@H](CO)[C@H](O)[C@H](O)[C@H]1O)NC(=O)CCCCCCCCCCCCCCCCCCCC(=O)CF`: the result in assay [1], in assay [2], in [4] and in assay [8] was Active. The outcome in assay [3], in [5], in assay [6] and in [7] was inactive.
With `CCCCCCCCCCCCCC[C@@H](O)[C@@H](O)[C@H](CO[C@H]1O[C@H](CO)[C@H](O)[C@H](O)[C@H]1O)NC(=O)CCCCCCCCCCCCCCCCC(=O)CF`, the result in [1] and in assay [2] was Active. Besides, the result in assay [3], in assay [5], in [6] and in assay [7] was inactive.
`CCCCCCCCCCCCCCCCCCCCCCCCCC(=O)N[C@@H](CO[C@H]1O[C@H](CO)[C@H](O)[C@H](O)[C@H]1O)[C@H](O)[C@H](O)CCCCCCCCCCCCCC`: the outcome in [1], in assay [2] and in [4] was Active.
Regarding `CCCCCCCCCCCCCC[C@@H](O)[C@@H](O)[C@H](CO[C@H]1O[C@H](CO)[C@H](O)[C@H](O)[C@H]1O)NC(=O)CCCCCCCCCCCCCCCCCC(=O)CF`, the outcome in [1], in [2] and in assay [8] was Active. For the same compound, the result in assay [3], in [5], in assay [6] and in [7] was inactive.
Consider `CCCCCCCCCCCCCC[C@@H](O)[C@@H](O)[C@H](CO[C@H]1O[C@H](CO)[C@H](O)[C@H](O)[C@H]1O)NC(=O)CCCCCCCCCCCCCCCCCCCCC(=O)CF`, for which the result in assay [1], in [2], in assay [4] and in assay [8] was Active. Also, the result in assay [3], in assay [5], in assay [6], in [7], in assay [9] and in assay [10] was inactive.

For the origin of these results see ChEMBL document CHEMBL4304754, “Development of α-GalCer Analogues with an α-Fluorocarbonyl Moiety as Th2-Selective Ligands of CD1d” (ACS Med Chem Lett, 2019).
